Sampled rows, rich in hits. Any-hit rate of the full collection: about 2.3%.
OXTR potentiator = potentiators of human oxytocin receptor; P30559; CHO-OTR cells, Fluo-8 calcium fluorescence, potentiator mode; 0% = oxytocin EC15, 100% = EC100; activation, % at 3 µM; 320,000 tested, 0.061% active; AID 2445;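 active means activation above that plate's cutoff, the mean activation of tested compounds plus 3 SD, cut at about 6.6% in these data, passing the limit was not always enough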;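 further: 100% uses oxytocin at 75 nM as the full agonist control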
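System: human OTR in CHO cells / Also added: sub-maximal oxytocin, roughly EC15 / Control set: EC15 oxytocin low, 75 nM oxytocin high / Schedule: 6 min compound pre-incubation at room temperature, 100 s kinetic read / Compound: single-point 3.0 µM / Replication: singlicate / Technique: Fluo-8 calcium dye fluorescence / Read-out basis: % activation of max/min ratio relative to oxytocin controls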
TAAR1 agonist = human TAAR1 agonism. AID 624467. activation, % at 3 µM. CHO RD-HGA16 TAAR1, Fluo-8 calcium fluorescence; vehicle wells 0%, saturating PEA agonist 100%. Q96RJ0. 360,000 tested, 0.99% active;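 active means activation above the mean activation of all test compounds in the run plus 3 SD, cut at about 38% in these data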
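Assay system – CHO-derived RD-HGA16 cells with stable Gα16 and human TAAR1 · Compound dosing – one-point dosing at 3 µM (nominal) · Incubation – 17-24 h seeding, 75 min 37 °C dye, 30 min RT · Measured by – kinetic Fluo-8 calcium fluorescence · Control set – DMSO vehicle as 0%, PEA at EC100 as 100% · Repeats – single well for each compound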
OXTR ag = activates the human oxytocin receptor | P30559 | CHO-OTR cells, Fluo-8 calcium fluorescence; normalized: DMSO 0%, oxytocin 100% | 320,000 tested, 0.32% active | activation, % at 3 µM | AID 2435;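 active means activation above the mean of all tested compounds plus 3 SD, cutoff set per screening run, cut at about 20% in these data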;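 further: peak over basal fluorescence ratio from a 100 s FLIPR kinetic read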
TAAR1 antag = human TAAR1 antagonism | 360,000 tested, 1.5% active | inhibition, % at 3 µM | Q96RJ0 | CHO RD-HGA16 TAAR1, Fluo-8 calcium fluorescence, antagonist | AID 624466;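 active means inhibition above a per-plate cutoff, the mean inhibition of test compounds on that plate plus 3 SD, cut at about 49% in these data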;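 further: 0% = DMSO plus EC80 beta-PEA response and 100% = DMSO alone without agonist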
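Material: RD-HGA16 CHO cells with stable hTAAR1 and Gα16; Dosing: single nominal final test compound concentration of 3 µM; Schedule: seeding 17-24 h prior, 75-min 37 °C, 30-min RT dye loading; Detection: kinetic Fluo-8 calcium fluorescence measurement; Measure: % inhibition from peak post-agonist over basal fluorescence ratio; Benchmarks: vehicle and agonist controls.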
V1R ag counter = V1a receptor agonism, counter-screen for OXTR agonists | P37288 | CHO-V1R cells, Fluo-8 calcium fluorescence, agonist mode; 0% DMSO, 100% 3 nM vasopressin | activation, % at 3 µM | 320,000 tested, 0.25% active | AID 2797;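 active means activation above the mean activation of all tested compounds plus 3 SD, per screening run, cut at about 20% in these data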;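 further: signal is peak over basal fluorescence ratio across a 100 second FLIPR read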
Target sequence (P37288 whole entry, looked up): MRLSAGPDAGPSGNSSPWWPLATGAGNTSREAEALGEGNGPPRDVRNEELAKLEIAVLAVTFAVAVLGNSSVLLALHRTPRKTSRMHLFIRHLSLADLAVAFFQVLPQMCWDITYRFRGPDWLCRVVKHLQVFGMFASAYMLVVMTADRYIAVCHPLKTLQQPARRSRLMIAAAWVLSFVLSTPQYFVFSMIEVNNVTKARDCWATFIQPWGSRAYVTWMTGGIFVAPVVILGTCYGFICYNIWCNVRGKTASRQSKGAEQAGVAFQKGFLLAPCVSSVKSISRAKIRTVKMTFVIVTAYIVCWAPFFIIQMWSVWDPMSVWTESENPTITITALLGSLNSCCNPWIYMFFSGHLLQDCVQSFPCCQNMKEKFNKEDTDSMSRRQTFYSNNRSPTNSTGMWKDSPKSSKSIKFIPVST
An asterisk follows results filed as active; nt = not tested or not shown; ! = not confirmed by another sample.

SMILES	OXTR potentiator	TAAR1 agonist	OXTR ag	TAAR1 antag	V1R ag counter
O=C(CN1CCN(Cc2ccc(F)cc2)C1=O)NC1CCCC1	-3	2	-1	0	1
O=C(COC(=O)c1c2c(nc3ccccc13)CCCC2)Nc1ccc2c(c1)OCO2	-23	8	-2	54*	-1
CCOC(=O)COc1ccc(S(=O)(=O)Nc2ccc(C)cc2)cc1	-12	50*	16	7	13
O=C(Nc1cccc(C(F)(F)F)c1)c1ccc(Cn2cc(Br)cn2)o1	-8	57*	14	54*	12
COc1ccc(NC(=O)c2cc(-c3cc(F)ccc3OC)n[nH]2)c(OC)c1	nt	7	nt	50*	nt
CC(C)C1Cc2[nH][nH]c(=O)c2C(C2CC2)O1 (stereo not drawn)	nt	5	nt	-8	nt
COc1cccc(/C=C2\SC(=S)N(CCCC(=O)N(CCO)c3ccccc3)C2=O)c1	-16	4	2	49*	6
Cc1ccc(NC(=O)NCC2CCN(Cc3cccc(Cl)c3)CC2)cc1Cl	-13	42*	13	20	2
CCOc1ccc(C(C(=O)NCC2CCCO2)N(C(=O)c2snc(C(N)=O)c2N)c2ccc(F)cc2)cc1 (stereo not drawn)	-21	28	1	49*	1
CSC1=NSC2=NC(=O)/C(=C/c3coc4ccccc4c3=O)C(=N)N12	-12	375*	176*	104*	88*
CCOC(=O)c1c(C)[nH]c(C)c1C(=O)COC(=O)c1ccccc1O	-10	10	2	21	1
COC(=O)c1sccc1NC(=O)Nc1ccc(Cl)c(Cl)c1	-7	2	-1	54*	2
CC1OC(CC(=O)O)CC2=C1C(=O)c1c(O)cccc1C2=O (stereo not drawn)	nt	83*	nt	63*	nt
COc1ccccc1OCCn1nc2ccccc2c1OC	nt	7	nt	-1	nt
Cc1cc(/C=C2\NC(=S)N(C)C2=O)ccc1N1CCCC1	-20	142*	69*	83*	79*
COc1ccc(CCn2c(C)cc(C(=O)COC(=O)c3ccc(O)cc3O)c2C)cc1	nt	10	nt	65*	nt
COc1cc(NC(=O)c2cnc(N)s2)cc(C(=O)Nc2cccc(C(F)(F)F)c2)c1	0	1	0	30	0
Cc1c(NC(=O)Nc2ccc(Cl)cc2)c(=O)n(-c2ccccc2)n1C	4	6	0	3	1
c1ccc2c(CCNc3ncnc4nc[nH]c34)c[nH]c2c1	-11	10	9	59*	7
O=C(Nc1ccc(F)cc1)Nc1ccc(S(=O)(=O)N2CCCC2)cc1	-14	48*	16	51*	12
CCOC(=O)C1CCCN(C(=O)CCCn2nnnc2CN2CCOCC2)C1 (stereo not drawn)	nt	40*	nt	22	nt
O=C(Nc1ccc(N=Nc2ccccc2)cc1)c1ccccc1Cl	-6	-1	-1	49*	-1
OC1CCN(CC(O)C(F)(F)F)CC1 (stereo not drawn)	-1	0	1	7	1
O=C(O)/C=C/c1ccccc1Oc1ccc(Cl)cc1Cl	-7	3	0	1	2
Cc1cc(C)cc(OCC(=O)Nc2nc(-c3cccnc3)cs2)c1	-5	1	-1	-4	-1
SMILES	OXTR potentiator	TAAR1 agonist	OXTR ag	TAAR1 antag	V1R ag counter
CCN1CCc2c(sc(NC(=O)Cc3ccccc3)c2C(N)=O)C1	-9	16	0	-41	0
CC1Cc2cc(/C=C3/SC(=S)NC3=O)ccc2O1 (stereo not drawn)	0	-4	-2	-8	1
CCC(C)(C)NC(=O)C(c1cccs1)N(C(=O)c1ccn[nH]1)c1ccccc1 (stereo not drawn)	-18	3	-2	1	-1
COc1ccc2c(C#CCCO)c(-c3ccc(S(C)(=O)=O)cc3)sc2c1	-12	20	11	62*	7
COC(=O)c1ccc2nc(-c3ccco3)c(Cc3ccccc3OC)n2c1	nt	0	nt	-21	nt
Cc1ccc2c(c1C)-c1c(ccc(C)c1C)C(=O)C2=O	nt	2	nt	62*	nt
C/C=C/c1ccc(OCC(O)CNCC(c2ccc(OC)cc2)N(C)C)c(OC)c1 (stereo not drawn)	2	-2	-1	1	2
O=C(Cc1cccs1)NCc1ccc(Cl)cc1Cl	-13	-2	-2	-9	-1
CCNC(=O)N1CCN(c2ccc(N3CCN(Cc4ccccc4)[C@@H](C)C3)c(C)c2)[C@@H](C)C1	nt	3	nt	-26	nt
CCCC[C@@H]1Cc2[nH][nH]c(=O)c2[C@H](c2cccc3ccccc23)O1	nt	3	nt	-14	nt
OC[C@@H]1CN(Cc2cccs2)C[C@H](n2cnc3c(NCc4ccc(F)cc4)ncnc32)O1	nt	4	nt	-9	nt
CC1=CCC[C@@H]2[C@]3(CC/C(=C/CO)CO)CO[C@@]2(C1)[C@@H](O)C[C@H]3C	nt	2	nt	-5	nt
CC(O)(c1ccc(F)c(F)c1)c1nc(-c2ccc(F)c(Cl)c2)cs1 (stereo not drawn)	nt	3	nt	27	nt
Nc1ccccc1C(=O)N/N=C1\C2CN3CCN(C2)CC1(c1ccccc1)C3	14*	-3	1	13	0
CC(C)c1nnc(N2C(=O)C(O)=C(C(=O)c3cccs3)C2c2ccccc2)s1 (stereo not drawn)	nt	40*	nt	25	nt
COC(=O)c1ccc2c(=O)n(CC3CCCO3)c(SCC(=O)Nc3ccccc3OC)nc2c1 (stereo not drawn)	-3	2	-1	51*	-2
O=C(N/N=C\c1cn(-c2ccccc2)nc1-c1ccccc1)c1ccc2c(c1)OCO2	-17	10	-2	55*	0
COc1ccccc1N1CCN(c2ccc3c(c2)S(=O)(=O)c2cccc(C(=O)NCc4cccc(F)c4)c2C3=O)CC1	nt	11	nt	53*	nt
CCc1cc2c(N3CCN(c4ccccc4)CC3)ncnc2s1	-10	8	0	66*	6
Cc1cccc(C)c1NC(=O)CCCCCC1NC(=O)NC1C (stereo not drawn)	-2	5	1	-8	1
CCNC(=O)N1CCCC(C(=O)c2ccc(C(F)(F)F)cc2)C1 (stereo not drawn)	-6	-1	0	-7	2
O=C(O)c1cccc(NC(CNS(=O)(=O)c2ccc(Cl)cc2)c2ccccc2)c1 (stereo not drawn)	2	2	1	-11	1
COC(=O)c1ccc2c(=O)n(CC3CCCO3)c(SCC(=O)Nc3ccccc3Cl)nc2c1 (stereo not drawn)	2	6	-1	17	0
Cc1ccc(S(=O)(=O)N2[C@H](CC(=O)c3cccs3)OC[C@@H]2C(C)C)cc1	nt	5	nt	-17	nt
CN(CC(=O)Nc1cccc(F)c1)C(=O)c1cc(-c2ccco2)nc2ccccc12	-6	11	-1	44	-1

Assay outcomes deposited in PubChem by The Scripps Research Institute Molecular Screening Center.
